# High-throughput results as filed in PubChem BioAssay.
# The list is not random: actives were taken first. Their share in the collection is about 1.8%.
# UPR CHOP act: activators of apoptotic CHOP UPR arm, primary screen, cell-based, CHO-CHOP luciferase reporter, luminescence, uHTS. AID 449763, 2010. activation, % at 10 µM. UPR activation; percent of tunicamycin response over DMSO baseline. actives 0.34% (n = 330,000);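 active = at 10 µM dose, activation of 40% or more, normalized to positive control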;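 note: 100% = tunicamycin at 10 µg/mL and 0% = DMSO alone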
#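 Dosing – one dose, 10 µM in 0.5% DMSO · System – CHO-CHOP cells, stable luciferase reporter of PERK-eIF2a-CHOP signalling · Input – 500 cells/well · Control set – tunicamycin 10 µg/mL final as positive, DMSO-only wells as negative · Timing – 6 h compound treatment, 37 °C · Measure – % activation vs tunicamycin · Technique – luminescence read with Steady-Glo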
# Jurkat NFkB inh: inhibitors of induced NF-kB luciferase reporter, primary screen, TCR NF-kB activation inhibitor project, cell-based, luminescence, uHTS | AID 435003, 2010 | actives 0.53% (n = 330,000) | Jurkat, PMA/ionomycin-induced NF-kB luciferase reporter | inhibition, % at 4 µM; in the data active = inhibition above about 50%
# CRFBP-R2 block: antagonists of CRF-BP/CRF-R2 complex, primary screen, cell-based, HEK293, calcium dye fluorescence, uHTS; inhibition, % at 11.8 µM; AID 588475, 2011; actives 0.59% (n = 350,000); CRF-induced calcium fluorescence;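 active = inhibition of the ligand-induced calcium signal above about 50% at the single tested concentration, limit read from the data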
# UPR XBP1 act: activators of adaptive XBP1 UPR arm, primary screen, cell-based, CHO-XBP1 luciferase reporter, luminescence, uHTS | IRE1-XBP1 UPR activation; percent of tunicamycin response, DMSO as zero | activation, % at 20 µM | actives 0.33% (n = 330,000);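 active = versus positive control, 20 µM dose yields 30% or more activation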;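 note: 100% = tunicamycin at 10 µg/mL and 0% = DMSO only wells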
#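 Test system: CHO-XBP1 luciferase reporter cells | Buffer or medium: Serum-containing F12 medium, 10% FBS | Schedule: 6 h compound exposure at 37 °C, 5% CO2 | Detection: Steady-Glo luciferase glow luminescence, 10 min after reagent addition | Read-out basis: Activation, % of tunicamycin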
# 697 NFkB inh: inhibitors of PMA/ionomycin-induced NF-kB reporter, 697 cells, primary screen, B-cell NF-kB inhibitor project, cell-based, luminescence, uHTS; actives 0.33% (n = 330,000); 697 B-cell NF-kB luciferase reporter, 16 h; AID 435022, 2010; inhibition, % at 4 µM; in the data active = inhibition above about 35%
# UPR XBP1 confirm: IRE1-XBP1 UPR arm activators, confirmation, cell-based, CHO-XBP1 luciferase reporter, luminescence, single concentration. shares compounds with UPR XBP1 act. activation, % at 20 µM. actives 63% (n = 1,000). AID 485299, 2010;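 active = reporter signal at least 30% of the positive control's activation in two or more of four replicate wells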;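 note: plate controls were DMSO negative control for no effect and tunicamycin 10 µg/mL positive control for full effect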
# * marks the source's active call; other numbers are inactive results; . = no result given.
SMILES,UPR CHOP act,Jurkat NFkB inh,CRFBP-R2 block,UPR XBP1 act,697 NFkB inh,UPR XBP1 confirm
COc1ccc(OC)c(NC(=O)c2oc3ccccc3c2NC(=O)C2CC2)c1,1,10,4,60*,0,40*
Clc1ccc(CSc2nnc(-c3c[nH]c4ccccc34)o2)cc1,3,-10,3,-1,-4,.
Cn1c(-c2ccccc2)c(/C=N/NC(=O)c2ccc(O)cc2)c2ccccc21,11,-32,11,35*,-42,63*
O=C(COC(=O)CCSc1ccc(F)cc1)NCc1ccc(F)cc1,1,5,10,-3,-3,.
CCCCn1c(Nc2ccccc2)nc2ccccc21,0,-13,-31,0,16,.
CN1CCN(C(=O)CSc2cc(=O)n(C)c3ccccc23)CC1,-1,13,-6,0,16,.
Fc1ccc(C2NCCn3cccc32)cc1 (centres undefined),0,2,7,-2,-9,.
COc1cc(/C=N/Nc2nc(Nc3ccccc3)nc(-n3nc(C)cc3C)n2)cc(OC)c1OC,19,39,12,72*,21,90*
O=C(Cc1csc(Nc2nc(=S)[nH]c3ccccc23)n1)NCCCN1CCN(c2ccccc2F)CC1,3,-12,-16,64*,-4,19
c1ccn2cc(CSc3nnc4ccccn34)nc2c1,2,-81,3,-3,-143,.
O=c1c2ccccc2sn1-c1ccc(Cl)cc1Cl,.,.,19,.,.,.
O=C(CC1C[C@H](C(=O)N2CCCCC2)[C@@]2(CCc3ccccc3)c3[nH]c4ccccc4c3CCN2C1=O)NCCC1=CCCCC1 (some centres undefined),40,-8,25,126*,-1,93*
COc1cc(C(=O)N/N=C/c2ccsc2C)cc(OC)c1OC,-1,44,3,30*,-48,17
CC(=O)c1ccc(-c2cccc([C@H]3[C@@H]4C=CC[C@@H](C)[C@@H]4C(=O)N3Cc3ccccc3)c2)cc1,4,.,-5,2,23,.
C[C@@H]1CN([C@@H](C)CO)C(=O)c2cccc(NC(=O)C3CCCCC3)c2O[C@@H]1CN(C)C(=O)NC1CCCCC1,-1,7,-19,-2,-21,.
Clc1ccc(-c2nsc(N3CCOCC3)n2)c(Cl)c1,2,-113,-14,0,-129,.
CCOC(=O)c1c(NC(=O)c2cc(C)on2)c2cc([N+](=O)[O-])ccc2n1C,20,9,23,84*,-16,49*
CC(NCC(O)COCCC12CC3CC(CC(C3)C1)C2)c1ccccc1 (centres undefined),1,13,-100,51*,7,51*
Fc1ccc(C(c2nnnn2Cc2cccs2)N2CCN(C3CCCC3)CC2)cc1 (centres undefined),-1,0,4,-4,6,.
C=CCOc1ccc(/C=N/N2C(=O)C(CC(=O)Nc3ccc(F)cc3F)SC2=NC)cc1 (centres undefined),2,-21,-16,51*,-17,81*
Nc1nc(Nc2cccc(C(F)(F)F)c2)nc(C(F)(F)F)n1,1,4,7,34*,-4,49*
c1ccc(-c2sc3ccccc3c2-c2ccc(OCCN3CCCC3)cc2)cc1,3,6,0,32*,4,19
O=C(NC(=Nc1nc2ccccc2o1)NC(=O)c1ccccc1)c1ccccc1,12,-66,-26,32*,-61,29
O=C(COc1ccc(Br)cc1Br)NC(=O)NC1CCCC1,3,-73,-27,2,-66,.
Cc1c(C(=O)N2CCCCC2)c(S(=O)(=O)NCCc2ccccc2)c(C)n1C,0,0,-8,0,6,.
SMILES,UPR CHOP act,Jurkat NFkB inh,CRFBP-R2 block,UPR XBP1 act,697 NFkB inh,UPR XBP1 confirm
O=C(CCN1C(=O)/C(=C/c2ccc3c(c2)OCO3)SC1=S)Nc1ccc(C(=O)O)cc1,1,2,-9,2,-2,.
COCCN(CC(=O)Nc1ccccc1C(F)(F)F)C(=O)/C=C/c1cc(Cl)c2c(c1)OCCO2,.,.,3,.,.,.
Cc1ccc(-c2cc(C(=O)Nc3ccncc3)c3ccccc3n2)cc1,0,-27,6,0,-51,.
O=C(Nc1ccc(SC(F)F)cc1)c1cc(-c2ccncc2)nc2ccccc12,8,18,-1,64*,2,48*
CC/C(=N/Nc1ccccc1)c1cnnc(-c2ccccc2)n1,4,-19,-59,69*,-27,10
COc1ccc(NC(=O)N(C)C[C@@H]2OCc3cnnn3CCCC(=O)N([C@@H](C)CO)C[C@H]2C)cc1,.,.,15,.,.,.
CCCn1c(Nc2nc3ccccc3n2C)nc2ccccc21,1,15,-19,55*,-5,57*
Cn1ncc(N=Cc2c(O)ccc3ccccc23)c1C(=O)Nc1cccc(Cl)c1,17,4,-77,99*,1,80*
CC(C)(Oc1ccc(Br)cc1Cl)C(=O)Nc1ccon1,-2,6,-26,-6,14,.
CN(C)c1ccccc1C(=O)c1ccccc1N(C)C,4,26,7,-2,-141,.
COc1ccc(-c2nn(-c3ccccc3)cc2CNC[C@H]2O[C@@H](n3cnc(C(N)=O)n3)[C@H](O)[C@@H]2O)cc1,.,.,-1,.,.,.
Cc1noc(C)c1NC(=O)N(C)C[C@@H]1Oc2ccc(NC(=O)CCC(F)(F)F)cc2CC(=O)N([C@@H](C)CO)C[C@@H]1C,1,6,-1,-4,3,.
COc1cccc(NC(=O)[C@H](C)NC(=O)N2CCn3c2nc2ccccc23)c1,1,9,-1,-4,7,.
CCC(C)(CCNC(=O)Cc1ccccc1)c1ccccc1OC (centres undefined),0,-9,4,0,-8,.
CCn1c(=O)c(C(=O)Nc2nc3ccccc3[nH]2)c(O)c2ccccc21,11,13,8,78*,10,14
C[n+]1c2n(c3ccccc31)N=C(c1ccc(Cl)cc1)CS2,-3,9,-6,-1,-16,.
COC(=O)c1ccc2c(=O)n(CC3CCCO3)c(SCC(=O)Nc3ccccc3Cl)nc2c1 (centres undefined),5,-7,-10,35*,-11,7
